Reference: ChEMBL document CHEMBL4265871, “Novel alkylated azoles as potent antifungals” (Eur J Med Chem, 2017)
≈ marks a conversion by molar mass, not a printed value.

Columns and labels:
[1] = Selectivity index, ratio of EC50 for toxicity in human A549 cells to MIC50 for antifungal activity against ITC and FLC-resistant Candida albicans ATCC MYA-1003; format: cell-based; details: read-out: Selectivity Index
Procedure, shortened: (§1)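 Selectivity index is the EC50 against the mammalian line (A549 or BEAS-2B) divided by the MIC against the given fungal strain.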

Candida albicans [2] = test: Antifungal activity against ITC and FLC-resistant Candida albicans ATCC MYA-90819 incubated for 48 hrs by modified CLSI M27-A3 protocol based method; format: functional; details: ATCC MYA-90819, 48 h
[3] = Selectivity index, ratio of EC50 for toxicity in human A549 cells to MIC50 for antifungal activity against ITC and FLC-susceptible Candida albicans ATCC MYA-2310; format: cell-based; details: read-out: Selectivity Index; procedure, shortened: as §1
[4] = Selectivity index, ratio of EC50 for toxicity in human BEAS2B cells to MIC50 for antifungal activity against Aspergillus nidulans ATCC 38163; format: cell-based; details: read-out: Selectivity Index; procedure, shortened: as §1
[5] = Selectivity index, ratio of EC50 for toxicity in human BEAS2B cells to MIC50 for antifungal activity against ITC and FLC-resistant Candida albicans ATCC MYA-1003; format: cell-based; details: BEAS-2B cells, read-out: Selectivity Index; procedure, shortened: as §1
Candida albicans [6] = test: Antifungal activity against ITC and FLC-resistant Candida albicans ATCC 1237 incubated for 48 hrs by modified CLSI M27-A3 protocol based method; format: functional; details: ATCC 1237, 48 h
Procedure, shortened: (§2)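 Because these Candida strains show trailing growth, MIC-2 was read, meaning 50% growth inhibition. Caspofungin and voriconazole were tested here; other controls came from earlier work.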

[7] = Selectivity index, ratio of EC50 for toxicity in human BEAS2B cells to MIC50 for antifungal activity against Candida krusei ATCC 6258; format: cell-based; details: BEAS-2B cells, read-out: Selectivity Index; procedure, shortened: as §1
[8] = Selectivity index, ratio of EC50 for toxicity in human A549 cells to MIC50 for antifungal activity against Candida albicans ATCC 10231; format: cell-based; details: read-out: Selectivity Index; procedure, shortened: as §1
[9] = Selectivity index, ratio of EC50 for toxicity in human A549 cells to MIC50 for antifungal activity against ITC and FLC-resistant Candida albicans ATCC MYA-90819; format: cell-based; details: read-out: Selectivity Index; procedure, shortened: as §1
[10] = Selectivity index, ratio of EC50 for toxicity in human A549 cells to MIC50 for antifungal activity against ITC and FLC-susceptible Candida albicans ATCC MYA-2876; format: cell-based; details: read-out: Selectivity Index; procedure, shortened: as §1
Aspergillus terreus = test: Antifungal activity against Aspergillus terreus ATCC MYA-3633 incubated for 48 hrs by CLSI M38-A2 protocol based method; format: functional; details: ATCC MYA-3633, 48 h
Candida parapsilosis = test: Antifungal activity against Candida parapsilosis ATCC 22019 incubated for 48 hrs by modified CLSI M27-A3 protocol based method; format: functional; details: Lodderomyces parapsilosis, ATCC 22019, 48 h
Procedure, shortened: (§3)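 For C. albicans ATCC 10231, C. krusei ATCC 6258 and C. parapsilosis ATCC 22019, MIC-0 was read, meaning complete growth inhibition. For azole controls, MIC-2 (50% growth inhibition) was reported instead. Caspofungin and voriconazole were tested here; other controls came from earlier work.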

[11] = Selectivity index, ratio of EC50 for toxicity in human BEAS2B cells to MIC50 for antifungal activity against Candida albicans ATCC 64124; format: cell-based; details: BEAS-2B cells, read-out: Selectivity Index; procedure, shortened: as §1
Candida albicans [12] = test: Antifungal activity against Candida albicans ATCC 10231 incubated for 48 hrs by modified CLSI M27-A3 protocol based method; format: functional; details: ATCC 10231, 48 h; procedure, shortened: as §3
[13] = Selectivity index, ratio of EC50 for toxicity in human BEAS2B cells to MIC50 for antifungal activity against ITC and FLC-resistant Candida albicans ATCC 1237; format: cell-based; details: BEAS-2B cells, read-out: Selectivity Index; procedure, shortened: as §1
[14] = Selectivity index, ratio of EC50 for toxicity in human A549 cells to MIC50 for antifungal activity against Candida albicans ATCC 64124; format: cell-based; details: read-out: Selectivity Index; procedure, shortened: as §1
[15] = Selectivity index, ratio of EC50 for toxicity in human BEAS2B cells to MIC50 for antifungal activity against ITC and FLC-susceptible Candida albicans ATCC MYA-2310; format: cell-based; details: BEAS-2B cells, read-out: Selectivity Index
Procedure, shortened: (§4)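 Ratio of the compound's EC50 against BEAS-2B cells to its MIC against the named C. albicans strain. […] For C. albicans strains other than ATCC 10231, trailing growth meant MIC-2 was taken, meaning 50% growth inhibition.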

[16] = Selectivity index, ratio of EC50 for toxicity in human BEAS2B cells to MIC50 for antifungal activity against Aspergillus terreus ATCC MYA-3633; format: cell-based; details: read-out: Selectivity Index; procedure, shortened: as §1
[17] = Selectivity index, ratio of EC50 for toxicity in human BEAS2B cells to MIC50 for antifungal activity against ITC and FLC-resistant Candida albicans ATCC MYA-90819; format: cell-based; details: BEAS-2B cells, read-out: Selectivity Index; procedure, shortened: as §4
[18] = Selectivity index, ratio of EC50 for toxicity in human BEAS2B cells to MIC50 for antifungal activity against Aspergillus flavus ATCC MYA-3631; format: cell-based; details: read-out: Selectivity Index; procedure, shortened: as §1
[19] = Toxicity in human A549 cells assessed as reduction in cell viability incubated for 24 hrs by resazurin dye based assay
Procedure, shortened: (§5)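 Toxicity tested in the nucleated lines A549 and BEAS-2B to give EC50 values. Selectivity index is EC50 against the mammalian line divided by the MIC against a given fungal strain.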

[20] = Selectivity index, ratio of EC50 for toxicity in human A549 cells to MIC50 for antifungal activity against Candida glabrata ATCC 2001; format: cell-based; details: read-out: Selectivity Index; procedure, shortened: as §1
[21] = Selectivity index, ratio of EC50 for toxicity in human BEAS2B cells to MIC50 for antifungal activity against Candida albicans ATCC 10231; format: cell-based; details: BEAS-2B cells, read-out: Selectivity Index; procedure, shortened: as §1
Aspergillus nidulans = test: Antifungal activity against Aspergillus nidulans ATCC 38163 incubated for 48 hrs by CLSI M38-A2 protocol based method; format: functional; details: ATCC 38163, 48 h
Candida albicans [22] = test: Antifungal activity against Candida albicans ATCC 64124 incubated for 48 hrs by modified CLSI M27-A3 protocol based method; format: functional; details: ATCC 64124, 48 h
[23] = Toxicity in human BEAS2B cells assessed as reduction in cell viability incubated for 24 hrs by resazurin dye based assay; details: BEAS-2B cells; procedure, shortened: as §5
[24] = Selectivity index, ratio of EC50 for toxicity in human A549 cells to MIC50 for antifungal activity against Candida krusei ATCC 6258; format: cell-based; details: read-out: Selectivity Index; procedure, shortened: as §1
[25] = Selectivity index, ratio of EC50 for toxicity in human A549 cells to MIC50 for antifungal activity against Aspergillus terreus ATCC MYA-3633; format: cell-based; details: read-out: Selectivity Index; procedure, shortened: as §1
Pichia kudriavzevii = test: Antifungal activity against Candida krusei ATCC 6258 incubated for 48 hrs by modified CLSI M27-A3 protocol based method; format: functional; details: ATCC 6258, 48 h; procedure, shortened: as §3
[26] = Selectivity index, ratio of EC50 for toxicity in human BEAS2B cells to MIC50 for antifungal activity against ITC and FLC-susceptible Candida albicans ATCC MYA-2876; format: cell-based; details: BEAS-2B cells, read-out: Selectivity Index; procedure, shortened: as §4
Candida albicans [27] = test: Antifungal activity against ITC and FLC-resistant Candida albicans ATCC MYA-1003 incubated for 48 hrs by modified CLSI M27-A3 protocol based method; format: functional; details: ATCC MYA-1003, 48 h; procedure, shortened: as §2
[28] = Selectivity index, ratio of EC50 for toxicity in human A549 cells to MIC50 for antifungal activity against Aspergillus flavus ATCC MYA-3631; format: cell-based; details: read-out: Selectivity Index; procedure, shortened: as §1
Candida albicans [29] = test: Antifungal activity against ITC and FLC-susceptible Candida albicans ATCC MYA-2876 incubated for 48 hrs by modified CLSI M27-A3 protocol based method; format: functional; details: ATCC MYA-2876, 48 h; procedure, shortened: as §2
Nakaseomyces glabratus = test: Antifungal activity against Candida glabrata ATCC 2001 incubated for 48 hrs by modified CLSI M27-A3 protocol based method; format: functional; details: ATCC 2001, 48 h
[30] = Selectivity index, ratio of EC50 for toxicity in human A549 cells to MIC50 for antifungal activity against Aspergillus nidulans ATCC 38163; format: cell-based; details: read-out: Selectivity Index; procedure, shortened: as §1
[31] = Selectivity index, ratio of EC50 for toxicity in human A549 cells to MIC50 for antifungal activity against ITC and FLC-resistant Candida albicans ATCC 1237; format: cell-based; details: read-out: Selectivity Index; procedure, shortened: as §1
Candida albicans [32] = test: Antifungal activity against ITC and FLC-susceptible Candida albicans ATCC MYA-2310 incubated for 48 hrs by modified CLSI M27-A3 protocol based method; format: functional; details: ATCC MYA-2310, 48 h
[33] = Selectivity index, ratio of EC50 for toxicity in human BEAS2B cells to MIC50 for antifungal activity against Candida glabrata ATCC 2001; format: cell-based; details: BEAS-2B cells, read-out: Selectivity Index; procedure, shortened: as §1
Aspergillus flavus = test: Antifungal activity against Aspergillus flavus ATCC MYA-3631 incubated for 48 hrs by CLSI M38-A2 protocol based method; format: functional; details: ATCC MYA-3631, 48 h

In the case of `CC[C@@H]([C@H](C)O)n1ncn(-c2ccc(N3CCN(c4ccc(OC[C@@H]5CO[C@@](Cn6cncn6)(c6ccc(F)cc6F)C5)cc4)CC3)cc2)c1=O` [POSACONAZOLE], the selectivity ratio [1] is reported as 2, the MIC50 (Candida albicans [2]) is reported as 44.7 µM (≈ 31.3 µg/mL) and the selectivity ratio [3] is reported as 1. For the same molecule, the selectivity ratio [4] was 133, the selectivity ratio [5] was 2 and the MIC50 (Candida albicans [6]) was 22.3 µM (≈ 15.6 µg/mL). For the same molecule, the selectivity ratio [7] was 433 to 867, the selectivity ratio [8] was 74 and the selectivity ratio [9] was 1. For the same molecule, the selectivity ratio [10] was 5, the MIC50 (Aspergillus terreus) was 0.68 µM (≈ 0.477 µg/mL) and the MIC50 (Candida parapsilosis) was under 0.04 µM. The selectivity ratio [11] was 0.4, the MIC50 (Candida albicans [12]) was 0.71 µM (≈ 0.498 µg/mL) and the selectivity ratio [13] was 2. It also gave a selectivity ratio [14] of 1, a selectivity ratio [15] of 1 and a selectivity ratio [16] of 54. For the same molecule, the selectivity ratio [17] was 1, the selectivity ratio [18] was 108 and the EC50 at 24 h [19] was 37 mg/L (≈ 52.8 µM). For the same molecule, the selectivity ratio [20] was 308, the selectivity ratio [21] was 52 and the MIC50 (Aspergillus nidulans) was 0.28 µM (≈ 0.196 µg/mL). It also gave an MIC50 (Candida albicans [22]) of over 89.2 µM, an EC50 at 24 h [23] of 26 mg/L (≈ 37.1 µM) and a selectivity ratio [24] of 617 to 1230. For the same molecule, the selectivity ratio [25] was 77, the MIC50 (Pichia kudriavzevii) was 0.09 µM (≈ 0.0631 µg/mL) and the selectivity ratio [26] was 3. It also gave an MIC50 (Candida albicans [27]) of 22.3 µM (≈ 15.6 µg/mL), a selectivity ratio [28] of 154 and an MIC50 (Candida albicans [29]) of 11.1 µM (≈ 7.78 µg/mL). It also gave an MIC50 (Nakaseomyces glabratus) of 0.17 µM (≈ 0.119 µg/mL), a selectivity ratio [30] of 190 and a selectivity ratio [31] of 2. For the same molecule, the MIC50 (Candida albicans [32]) was 44.7 µM (≈ 31.3 µg/mL), the selectivity ratio [33] was 217 and the MIC50 (Aspergillus flavus) was 0.34 µM (≈ 0.238 µg/mL).
